m5-HT2A agonist – mouse HTR2A agonism via beta-arrestin recruitment | CHO-K1 mHTR2A beta-arrestin complementation, luminescence; percent of 30 µM serotonin response | AID 624169 | activation, % at 7.6 µM | hit rate 0.66% among 360,000;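 active means activation above a run cutoff, the mean activation of all tested compounds plus 3 SD, cut at about 14% in these data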;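 further: 0% = plate median of compound wells and 100% = 30 µM serotonin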
EBI2 antag – blocks human EBI2 receptor beta-arrestin signaling; P32249; EBI2 beta-arrestin recruitment, luminescence, 7a,25-OHC stimulated; inhibition, % at 5 µM; hit rate 0.81% among 360,000; AID 651636; in the data active means inhibition above about 38%;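 further: enzyme fragment complementation signal reports receptor beta-arrestin coupling in cells; 0% = agonist plus DMSO wells and 100% = wells without agonist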
Target sequence (P32249 whole entry, looked up, the tested form may be a part): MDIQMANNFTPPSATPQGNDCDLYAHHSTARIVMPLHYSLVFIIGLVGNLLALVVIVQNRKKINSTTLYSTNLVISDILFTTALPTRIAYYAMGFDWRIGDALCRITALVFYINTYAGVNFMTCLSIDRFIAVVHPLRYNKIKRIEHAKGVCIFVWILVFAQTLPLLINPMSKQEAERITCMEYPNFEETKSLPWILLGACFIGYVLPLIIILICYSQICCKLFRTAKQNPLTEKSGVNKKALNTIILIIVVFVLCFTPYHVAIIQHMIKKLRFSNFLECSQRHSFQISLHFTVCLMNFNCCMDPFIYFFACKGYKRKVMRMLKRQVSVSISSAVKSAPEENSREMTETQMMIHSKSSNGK
CXCR6 inh – blocks human CXCR6 beta-arrestin recruitment. O00574. CHO-K1 PathHunter CXCR6 beta-arrestin, luminescence. inhibition, % at 20 µM. hit rate 0.36% among 360,000. AID 602244; in the data active means inhibition above about 34%, passing the limit was not always enough;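 further: antagonist mode with CXCL16 agonist at 10 nM final; 0% = 10 nM CXCL16 with DMSO and 100% = unstimulated wells without agonist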
APJ antag – antagonists of human APJ apelin receptor. CHO-K1 APJ beta-arrestin complementation, luminescence. inhibition, % at 20 µM. hit rate 0.32% among 330,000;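 active means inhibition above about 40% at 20 µM, limit read from the data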;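 further: cells challenged with 10 nM apelin-13 agonist together with compound; plate controls were apelin-13 plus DMSO wells for no effect and DMSO wells lacking apelin-13 for full effect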
APJ ag – agonists of human APJ apelin receptor; P35414; CHO-K1 APJ PathHunter beta-arrestin, luminescence; 0% DMSO wells, 100% apelin; activation, % at 20 µM; hit rate 0.11% among 330,000;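 active means activation more than six SD over the plate average, tested at 20 µM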;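 further: 0% = DMSO alone and 100% = apelin-13 at 10 nM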
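Test system: CHO-K1 APJ beta-arrestin complementation cell line | Compound: Single test compound dose, 20 µM final, 1% DMSO | Incubation: Compound 90 min 25 °C, reagent 1 h | Measured by: beta-gal luminescence | Read-out basis: APJ–arrestin association signal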
CCR6 antagonist – blocks CCL20-driven beta-arrestin recruitment at human CCR6 | CHO-K1 CCR6 PathHunter beta-arrestin, luminescence, CCL20-stimulated | inhibition, % at 20 µM | hit rate 0.49% among 340,000;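 active means compounds whose inhibition of the agonist-driven luminescence signal at 20 µM reaches about 50%, limit read from the data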;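 further: cells stimulated with CCL20 at 14 nM final; plate controls were DMSO with CCL20 for no effect and DMSO without agonist for full effect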
EBI2 conf – confirmation of human EBI2 receptor antagonists; shares compounds with EBI2 antag; EBI2 beta-arrestin luminescence, 7a,25-OHC antagonism; inhibition, % at 5 µM; hit rate 29% among 2,400; AID 651997;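 active means inhibition of at least 50%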
EBI2 ag – EBI2 agonism counter-screen; shares compounds with EBI2 antag; EBI2-expressing cells, agonist mode, luminescence, 60 min; 0% vehicle, 100% 7α,25-dihydroxycholesterol control; activation, % at 5 µM; 2,400 tested, under 10 active; AID 652000;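 active means activation of at least 50%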
bGal counter – inhibits E. coli beta-galactosidase, counter-screen for EBI2 antagonists. hit rate 1% among 2,400. shares compounds with EBI2 antag. inhibition, % at 5 µM. purified beta-galactosidase, luminescent Galacton Star, 15 min;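 active means replicate-average signal at least 3 plate SD below neutral wells, shown as high inhibition, flagging enzyme-inhibiting false positives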;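 further: 0% = DMSO wells with enzyme and 100% = wells lacking enzyme; higher means stronger loss of beta-gal luminescence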
An asterisk follows results filed as active; nt = no result shown. Most compounds without a hit are left out; they make up all but 2.2% or so of the library.

SMILES	m5-HT2A agonist	EBI2 antag	CXCR6 inh	APJ antag	APJ ag	CCR6 antagonist	EBI2 conf	EBI2 ag	bGal counter
Cc1cc(C)n2[nH]c(=O)c(N=Nc3ccc(S(N)(=O)=O)cc3)c2n1	3	-6	18	16	-6	16	nt	nt	nt
OC[C@@H]1CN(Cc2ccc(Cl)cc2)C[C@H](n2cnc3c(NCc4ccc(F)cc4)ncnc32)O1	2	2	-9	nt	nt	nt	nt	nt	nt
COc1ccc(C2=CC(=O)CC(c3ccc(OC)cc3)C2)cc1 (stereo not given)	6	51*	-1	11	-4	24	29	-2	-13
OC[C@@H]1CN(Cc2ccc(Cl)cc2)C[C@H](n2cnc3c(N4CCCC4)ncnc32)O1	4	26	0	nt	nt	nt	nt	nt	nt
O=C(NN=Cc1c(O)ccc2ccccc12)c1ccc2c(c1)OCO2	10	0	-3	13	-3	6	nt	nt	nt
CCCC(C)NC(=O)COc1ccc(Sc2ccc(OCC(=O)NC(C)CCC)cc2)cc1 (stereo not given)	8	43*	4	-7	3	21	27	2	-2
CCOC(=O)N1CCN(C(=O)/C=C/c2cccc([N+](=O)[O-])c2)CC1	2	48*	-6	2	1	8	26	-1	-11
COc1ccc([C@H]2CC(=O)C=C(c3ccc(OC)c(OC)c3)C2)cc1	3	46*	-5	4	-3	14	43	1	4
COc1cc2[nH]c(C(=O)N3CCN(c4ccc(F)cc4)CC3)cc2c(OC)c1OC	-6	6	-6	0	-3	1	nt	nt	nt
O=C(/C=C/c1cccs1)N1CCN(Cc2ccc3c(c2)OCO3)CC1	-1	64*	9	-10	5	4	44	-1	-13
Cn1nc(Oc2ncc(C(F)(F)F)cc2Cl)cc1C(F)(F)F	1	66*	4	-5	1	1	8	-2	-13
CCOC(=O)C1=CCN(S(=O)(=O)c2ccccc2Cl)C1c1cccc(Br)c1 (stereo not given)	-5	56*	3	nt	nt	nt	20	0	5
COc1ccc(OCC(O)Cn2cnc(-c3ccc(Br)cc3)c2)cc1 (stereo not given)	1	48*	-10	2	-3	-9	40	1	6
COc1cccc(N2CCN(C(=O)c3ccc4ccccc4c3)CC2)c1	10	62*	-19	-4	-5	4	42	1	5
O=C(N/N=C/c1cccc(OCc2ccccc2)c1)c1ccc(Br)cc1	-7	36*	-9	-14	0	2	23	1	6
Cc1cccnc1C(NC(=O)C1CCN(Cc2ccc3ccccc3n2)CC1)c1ccc(Cl)cc1 (stereo not given)	-6	30	8	nt	nt	nt	nt	nt	nt
Cn1cc([C@]2(O)C(=O)Nc3ccc(OC(F)(F)F)cc32)c2ccccc21	3	-14	nt	nt	nt	nt	nt	nt	nt
CCCCOC(=O)c1ccc(NC(=O)CSC2=Nc3ccccc3C3CC=NN23)cc1 (stereo not given)	12	59*	12	-5	-2	15	16	0	9
NNC(=O)c1cc(-c2cccs2)nc2ccccc12	-9	-9	-28	-5	1	-17	nt	nt	nt
CCCCNC(=S)N/N=C1\C(=O)c2cccc3cccc1c23	2	5	12	15	-6	12	nt	nt	nt
COc1ccc(OCC(=O)Nc2ccc(S(=O)(=O)N3CCOCC3)cc2)cc1	-4	-7	4	-4	-1	2	nt	nt	nt
O=C(COc1ccccc1)NNc1nc2c(F)cc(F)cc2s1	-2	3	-7	-15	-1	4	nt	nt	nt
O=C1C=C(c2ccc3[nH]ccc3c2)C[C@@H](c2ccc(Cl)cc2)C1	-6	64*	3	1	-1	20	34	0	4
COc1cc2nc(SCc3c(C)noc3C)n(CCC3=CCCCC3)c(=O)c2cc1OC	4	46*	27	7	9	22	15	-1	-6
CCc1ccc(/C=N/NC(=S)NCCc2ccccc2)cc1	-5	57*	1	14	-5	13	36	0	-11
SMILES	m5-HT2A agonist	EBI2 antag	CXCR6 inh	APJ antag	APJ ag	CCR6 antagonist	EBI2 conf	EBI2 ag	bGal counter
CCC(=O)NC1=C(NC(C)c2ccccc2)C(=O)c2ccccc2C1=O (stereo not given)	9	0	-8	-20	2	5	nt	nt	nt
COc1ccc(Nc2nc(-c3sc(C)nc3C)cs2)cc1	-1	53*	-4	-20	-5	-4	53*	-1	5
O=C(NC1CCCCC1)N1CCCCCC1	5	-12	4	-2	-5	13	nt	nt	nt
Cc1ccc(CNC(=O)N2CCN(S(=O)(=O)c3ccccc3)CC2)cc1	7	56*	6	-16	-3	14	49	3	-3
COc1ccc(C(=O)NNC(=O)c2ccc(C(C)(C)C)cc2)cc1	4	-26	0	-4	0	11	nt	nt	nt
Cc1ccc(-c2nc3ccc(C)cn3c2Cc2cccc(F)c2)cc1	-6	43*	28	nt	nt	nt	46	-2	-14
COc1ccc([C@H]2CC(=O)C=C(c3ccc4ccccc4c3)C2)cc1OC	-1	62*	10	3	-4	5	51*	-2	1
CCOC(=O)c1c(NC(=O)COc2cccc3c2CCN(C)C3=O)sc2c1CCC2	0	51*	-6	-13	-2	-1	10	-2	-11
C#CCNC(=O)C[C@@H]1C[C@@]2(C(=O)OC)CC(C)(C)CC=C2N(CCCCCCCC)C1=O	-8	-4	nt	nt	nt	nt	nt	nt	nt
CCc1ccc(Oc2coc3cc(OCC(=O)Nc4cc(C)ccc4C)ccc3c2=O)cc1	-1	52*	-5	15	4	2	11	0	-11
C[C@H](NC(=O)C[C@@H]1C=C[C@@H](NC(=O)CN2CCOCC2)[C@@H](CO)O1)c1ccccc1	1	-10	nt	nt	nt	nt	nt	nt	nt
CC1(C(=O)Nc2cnc3ccccc3c2)CCN1C(=O)CC(c1ccccc1)c1ccccc1 (stereo not given)	-2	75*	11	nt	nt	nt	55*	-1	-4
COc1ccc(/C=C2/C(=O)ON=C2C)cc1Cl	0	-6	-6	3	-1	-8	nt	nt	nt
COc1ccccc1/C=C1\SC(=S)N(C(C(=O)O)c2ccccc2)C1=O (stereo not given)	-3	9	17	13	2	12	nt	nt	nt

Screens deposited in PubChem by several laboratories.
